Assay results from ChEMBL document CHEMBL4351026, “Antifungal activity, mode of action variability, and subcellular distribution of coumarin-based antifungal azoles” (Eur J Med Chem, 2019).
Values after ≈ are worked out from the molar mass of the structure shown. Active and inactive are the calls of the source. The rule behind the calls is not given here.

Key:
[1] = system: Candida parapsilosis; experiment: Antifungal activity against Candida parapsilosis ATCC 22019 assessed as reduction in fungal cell growth incubated for 24 hrs by MTT based broth double dilution method; format: functional; settings: Lodderomyces parapsilosis, ATCC 22019, 24 h
Outline: (§1)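 Broth double-dilution in Casitone broth. Starter cultures were grown 24 or 48 h at 37 °C, 5% CO₂, diluted 1:100, and added to serial two-fold dilutions at 64 to 0.007 µg/mL. Final inoculum was 5 x 10^4 to 5 x 10^5 CFU/mL; DMSO was 0.0012–1.3%. Plates were incubated at 37 °C, 5% CO₂, then MTT was added for 2 h. MIC followed CLSI M27-A3. Triplicates, two independent experiments.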

[2] = system: Candida albicans; experiment: Antifungal activity against Candida albicans ATCC 90028 assessed as reduction in fungal cell growth incubated for 24 hrs by MTT based broth double dilution method; format: functional; settings: ATCC 90028, 24 h; outline: as §1
[3] = system: Candida dubliniensis; experiment: Antifungal activity against Candida dubliniensis T-99 assessed as reduction in fungal cell growth incubated for 24 hrs by MTT based broth double dilution method; format: functional; settings: T-99, 24 h; outline: as §1
[4] = system: Meyerozyma guilliermondii; experiment: Antifungal activity against Candida guilliermondii T-47 assessed as reduction in fungal cell growth incubated for 24 hrs by MTT based broth double dilution method; format: functional; settings: T-47, 24 h; outline: as §1
[5] = system: Candida albicans; experiment: Antifungal activity against Candida albicans SN152 assessed as reduction in fungal cell growth incubated for 24 hrs by MTT based broth double dilution method; format: functional; settings: SN152, 24 h; outline: as §1
[6] = system: Candida parapsilosis; experiment: Antifungal activity against Candida parapsilosis ATCC 90018 assessed as reduction in fungal cell growth incubated for 24 hrs by MTT based broth double dilution method; format: functional; settings: Lodderomyces parapsilosis, ATCC 90018, 24 h; outline: as §1
[7] = system: Candida albicans; experiment: Antifungal activity against Candida albicans P-87 assessed as reduction in fungal cell growth incubated for 24 hrs by MTT based broth double dilution method; format: functional; settings: P-87, 24 h; outline: as §1
[8] = system: Nakaseomyces glabratus; experiment: Antifungal activity against Candida glabrata 192 assessed as reduction in fungal cell growth incubated for 24 hrs by MTT based broth double dilution method; format: functional; settings: Nakaseomyces glabratus, 192, 24 h; outline: as §1
[9] = system: Nakaseomyces glabratus; experiment: Antifungal activity against Candida glabrata ATCC 2001 assessed as reduction in fungal cell growth incubated for 24 hrs by MTT based broth double dilution method; format: functional; settings: ATCC 2001, 24 h; outline: as §1
[10] = system: Nakaseomyces glabratus; experiment: Antifungal activity against Candida glabrata ATCC 66032 assessed as reduction in fungal cell growth incubated for 24 hrs by MTT based broth double dilution method; format: functional; settings: ATCC 66032, 24 h; outline: as §1
[11] = system: Nakaseomyces glabratus; experiment: Antifungal activity against Candida glabrata 192 assessed as reduction in fungal cell growth incubated for 48 hrs by MTT based broth double dilution method; format: functional; settings: Nakaseomyces glabratus, 192, 48 h; outline: as §1
[12] = system: Candida albicans; experiment: Antifungal activity against Candida albicans SN152 assessed as reduction in fungal cell growth incubated for 48 hrs by MTT based broth double dilution method; format: functional; settings: SN152, 48 h; outline: as §1
[13] = target: Cytochrome P450 3A4 (Homo sapiens, UniProt P08684); experiment: Inhibition of recombinant human CYP3A4 using Luciferin-PPXE as substrate preincubated for 10 mins followed by NADPH addition measured after 15 mins by luminometric method; format: ADME
Outline: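 P450-Glo luminescent assay, Luciferin-PPXE substrate. Compound was mixed with membranes containing recombinant human CYP3A4; controls were vehicle with membranes lacking CYP3A4. After 10 min preincubation at 37 °C, NADPH regeneration reagent was added and the mixture kept 15 min at 37 °C. Luciferin detection reagent stopped the reaction; after 20 min at room temperature, luminescence was read. Duplicates.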

[14] = system: Nakaseomyces glabratus; experiment: Antifungal activity against Candida glabrata ATCC 66032 assessed as reduction in fungal cell growth incubated for 48 hrs by MTT based broth double dilution method; format: functional; settings: ATCC 66032, 48 h; outline: as §1
[15] = system: Candida albicans; experiment: Antifungal activity against Candida albicans ATCC 90028 assessed as reduction in fungal cell growth incubated for 48 hrs by MTT based broth double dilution method; format: functional; settings: ATCC 90028, 48 h; outline: as §1
[16] = system: Candida albicans; experiment: Antifungal activity against Candida albicans SN152 assessed as zone inhibition at 25 ug incubated for 24 hrs by disk diffusion method; format: functional, organism-based
Outline: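 Strains were streaked on YPD agar and grown at 30 °C: 24 h for parental SN152, 48 h for the erg11ΔΔ erg3ΔΔ mutant. Colonies were suspended in PBS and adjusted to OD 0.02 (SN152) or 0.03 (mutant), then spread on Casitone plates. A 6-mm disk loaded with 25 µg compound was placed centrally. Plates were incubated at 30 °C and photographed after 24 h.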

[17] = system: Candida albicans; experiment: Antifungal activity against ERG11/ERG3 knocked out Candida albicans SN152 assessed as zone of inhibition at 25 ug […] by disk diffusion method; format: functional, organism-based

Cytochrome P450 3A4, sequence (P08684 whole entry): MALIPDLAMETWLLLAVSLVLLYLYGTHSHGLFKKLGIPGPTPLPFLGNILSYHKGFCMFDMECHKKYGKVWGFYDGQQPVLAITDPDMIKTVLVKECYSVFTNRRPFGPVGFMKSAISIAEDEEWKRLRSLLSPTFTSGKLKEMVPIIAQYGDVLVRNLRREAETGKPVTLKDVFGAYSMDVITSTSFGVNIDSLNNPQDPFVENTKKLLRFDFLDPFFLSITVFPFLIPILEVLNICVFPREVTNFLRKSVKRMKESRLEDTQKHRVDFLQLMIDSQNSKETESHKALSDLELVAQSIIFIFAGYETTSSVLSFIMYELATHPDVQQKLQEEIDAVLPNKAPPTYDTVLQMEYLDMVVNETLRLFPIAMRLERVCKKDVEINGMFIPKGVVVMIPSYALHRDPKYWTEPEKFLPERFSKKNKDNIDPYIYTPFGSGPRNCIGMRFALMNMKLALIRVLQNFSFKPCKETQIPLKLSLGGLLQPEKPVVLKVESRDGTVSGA

Compound | MIC [1] | MIC [2] | MIC [3] | MIC [4] | MIC [5] | MIC [6] | MIC [7] | MIC [8] | MIC [9] | MIC [10] | MIC [11] | MIC [12] | IC50 [13] | MIC [14] | MIC [15] | inhibition zone (IZ) [16] | inhibition zone (IZ) [17]
O=C(NCC(O)(Cn1cncn1)c1ccc(F)cc1F)c1cc2ccccc2[nH]c1=O (racemic) | 8 µg/mL (≈ 18.8 µM) | 2 µg/mL (≈ 4.7 µM) | 8 µg/mL (≈ 18.8 µM) | 8 µg/mL (≈ 18.8 µM) | 0.5 µg/mL (≈ 1.18 µM) | 2 µg/mL (≈ 4.7 µM) | 1 µg/mL (≈ 2.35 µM) | 16 µg/mL (≈ 37.6 µM) | 64 µg/mL (≈ 150 µM) | > 64 µg/mL | – | – | – | – | – | – | –
O=C(NCC(O)(Cn1cncn1)c1ccc(F)cc1F)c1cc2ccc(Cl)cc2[nH]c1=O (racemic) | 8 µg/mL (≈ 17.4 µM) | 1 µg/mL (≈ 2.17 µM) | 8 µg/mL (≈ 17.4 µM) | 8 µg/mL (≈ 17.4 µM) | 0.5 µg/mL (≈ 1.09 µM) | 1 µg/mL (≈ 2.17 µM) | 1 µg/mL (≈ 2.17 µM) | 16 µg/mL (≈ 34.8 µM) | > 64 µg/mL | 64 µg/mL (≈ 139 µM) | – | – | – | – | – | – | –
O=C(NCC(O)(Cn1cncn1)c1ccc(F)cc1F)c1cc2ccc(O)cc2oc1=O (racemic) | > 64 µg/mL | 64 µg/mL (≈ 145 µM) | > 64 µg/mL | > 64 µg/mL | > 64 µg/mL | > 64 µg/mL | 64 µg/mL (≈ 145 µM) | > 64 µg/mL | 64 µg/mL (≈ 145 µM) | > 64 µg/mL | – | – | – | – | – | – | –
CCC(CC)Oc1ccc2cc(C(=O)NCC(O)(Cn3cncn3)c3ccc(F)cc3F)c(=O)oc2c1 (racemic) | 2 µg/mL (≈ 3.9 µM) | 0.125 µg/mL (≈ 0.244 µM) | 2 µg/mL (≈ 3.9 µM) | 2 µg/mL (≈ 3.9 µM) | 0.25 µg/mL (≈ 0.488 µM) | 0.5 µg/mL (≈ 0.976 µM) | 0.125 µg/mL (≈ 0.244 µM) | 4 µg/mL (≈ 7.8 µM) | 32 µg/mL (≈ 62.4 µM) | > 64 µg/mL | 8 µg/mL (≈ 15.6 µM) | 0.5 µg/mL (≈ 0.976 µM) | ≥ 2500 nM | > 64 µg/mL | 0.5 µg/mL (≈ 0.976 µM) | – | –
COc1ccc2cc(C(=O)NCC(O)(Cn3cncn3)c3ccc(F)cc3F)c(=O)[nH]c2c1 (racemic) | > 64 µg/mL | 1 µg/mL (≈ 2.2 µM) | > 64 µg/mL | > 64 µg/mL | 4 µg/mL (≈ 8.78 µM) | 2 µg/mL (≈ 4.39 µM) | 2 µg/mL (≈ 4.39 µM) | > 64 µg/mL | > 64 µg/mL | > 64 µg/mL | – | – | – | – | – | – | –
CCC(CC)Oc1ccc2cc(C(=O)NCC(O)(Cn3ccnc3)c3ccc(F)cc3F)c(=O)oc2c1 (racemic) | 0.25 µg/mL (≈ 0.489 µM) | 0.03 µg/mL (≈ 0.0586 µM) | 0.25 µg/mL (≈ 0.489 µM) | 0.125 µg/mL (≈ 0.244 µM) | 0.03 µg/mL (≈ 0.0586 µM) | 0.125 µg/mL (≈ 0.244 µM) | 0.015 µg/mL (≈ 0.0293 µM) | 1 µg/mL (≈ 1.95 µM) | 4 µg/mL (≈ 7.82 µM) | 2 µg/mL (≈ 3.91 µM) | 2 µg/mL (≈ 3.91 µM) | 0.06 µg/mL (≈ 0.117 µM) | 332 nM | 4 µg/mL (≈ 7.82 µM) | 0.06 µg/mL (≈ 0.117 µM) | Active | Active
